Measurements published in ChEMBL document CHEMBL3351566, “Blood schizontocidal and gametocytocidal activity of 3-hydroxy-N'-arylidenepropanehydrazonamides: a new class of antiplasmodial compounds” (J Med Chem, 2014).

Tests used:
Plasmodium falciparum [1] = assay: Antiplasmodial activity against Plasmodium falciparum Dd2 asexual blood stages after 3 days by HRP2 detection based ELISA method; format: functional, organism-based; conditions: Dd2, 72 h
Method in brief: (§1)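 HRP2-based growth inhibition of P. falciparum asexual blood stages, 3D7 (chloroquine-sensitive) or Dd2 (multidrug-resistant). IC50 from 12 serial dilutions. Mean of at least two independent experiments, each run in duplicate.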

Plasmodium falciparum [2] = assay: Antiplasmodial activity against Plasmodium falciparum 3D7 asexual blood stages after 3 days by HRP2 detection based ELISA method; format: functional, organism-based; conditions: 3D7, 72 h; method in brief: as §1
[3] = Selectivity index, ratio of IC50 for rat L6 cells to IC50 for Plasmodium falciparum 3D7 asexual blood stages; format: toxicity, cell-based; conditions: read-out: Ratio IC50
Method in brief: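 Selectivity index calculated as L6 cytotoxicity IC50 divided by P. falciparum 3D7 IC50, using unrounded cytotoxicity values.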

L6 = assay: Cytotoxicity against rat L6 cells after 72 hrs by alamar blue assay; format: cell-based; conditions: L6, 72 h
Plasmodium falciparum [4] = assay: Gametocytocidal activity against transgenic Plasmodium falciparum NF54-pfs16-GFP late stage gametocytes after 72 hrs by mitotracker red CM-H2XRos dye based confocal imaging assay; format: functional, organism-based; conditions: NF54, 72 h
Method in brief: (§2)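 Late-stage gametocytes stained with MitoTracker Red, imaged, and scored by viable elongated MTR-positive morphology. % inhibition set relative to a puromycin 100% inhibition control. Compounds in 4% DMSO, top concentration 120 or 40 μM. IC50 from 21 serial dilutions. Mean of two independent experiments, each in duplicate.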

Plasmodium falciparum [5] = assay: Gametocytocidal activity against transgenic Plasmodium falciparum NF54-pfs16-GFP late stage gametocytes at 120 uM after 72 hrs by mitotracker red CM-H2XRos dye based confocal imaging assay; format: functional; conditions: NF54, 72 h; method in brief: as §2
Plasmodium berghei [6] = assay: Antiplasmodial activity against Plasmodium berghei infected in mouse assessed as […] in mouse survival at 50 mg/kg, po dosed once daily for 4 days on 4, 24, 48 and 72 hrs post infection and measured on day 4 (reference value: 4 days); format: functional
Method in brief: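 Standard Peters 4-day test in P. berghei-infected mice (n = 3 per group), dosed orally at 4, 24, 48 and 72 h post-infection. Compound was dissolved or suspended in 70/30 Tween 80/ethanol and diluted 10× with water. Blood for parasitemia was taken on day 4 (96 h). Survival was given as mean days, with parasite-free at day 30 taken as cure. Untreated infected controls were euthanized on day 4.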

[7] = Plasma concentration in Plasmodium berghei infected mouse at 50 mg/kg, po dosed once daily for 4 days on 4, 24, 48 and 72 hrs post infection and measured 1 hr post dose by HPLC-MS/MS method; format: ADME, organism-based; set-up: dose 50 mg/kg, route oral
Method in brief: (§3)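 P. berghei-infected mice (n = 3 per group) given oral doses in 70/30 Tween 80/ethanol diluted 10× with water, at 4, 24, 48 and 72 h postinfection. Plasma drug levels (ng/mL) measured at 1, 4 and 24 h after oral treatment.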

[8] = Plasma concentration in Plasmodium berghei infected mouse at 50 mg/kg, po dosed once daily for 4 days on 4, 24, 48 and 72 hrs post infection and measured 24 hrs post dose by HPLC-MS/MS method; format: ADME, organism-based; set-up: dose 50 mg/kg, route oral; method in brief: as §3
Plasmodium berghei [9] = assay: Antiplasmodial activity against Plasmodium berghei infected in mouse assessed as reduction in parasitemia level at 50 mg/kg, po dosed once daily for 4 days on 4, 24, 48 and 72 hrs post infection and measured on day 4; format: functional
Method in brief: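 Peters 4-day test in P. berghei-infected mice, n = 3 per group. 50 mg/kg given orally once daily at 4, 24, 48 and 72 h postinfection. Dosed as a solution or suspension in 70/30 Tween 80/ethanol diluted 10× with water. Parasitemia read from blood taken on day 4 (96 h postinfection), expressed as % reduction versus an infected untreated control.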

[10] = Plasma concentration in Plasmodium berghei infected mouse at 50 mg/kg, po dosed once daily for 4 days on 4, 24, 48 and 72 hrs post infection and measured 4 hrs post dose by HPLC-MS/MS method; format: ADME, organism-based; set-up: dose 50 mg/kg, route oral; method in brief: as §3
Mus musculus [11] = assay: Toxicity in Plasmodium berghei infected mouse assessed as changes in physiological activities at 50 mg/kg, po dosed once daily for 4 days on 4, 24, 48 and 72 hrs post infection; format: organism-based; set-up: dose 50 mg/kg, route oral; conditions: in vivo
Method in brief: (§4)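 P. berghei-infected mice (n = 3 per group) received four oral doses at 4, 24, 48 and 72 h post-infection. Vehicle was 70/30 Tween 80/ethanol diluted 10× with water. Mice were watched for acute toxicity signs: death, changes in general behaviour, and changes in physiological activities.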

Mus musculus [12] = assay: Toxicity in Plasmodium berghei infected mouse assessed as mouse mortality level at 50 mg/kg, po dosed once daily for 4 days on 4, 24, 48 and 72 hrs post infection; format: organism-based; set-up: dose 50 mg/kg, route oral; conditions: in vivo; method in brief: as §4
Mus musculus [13] = assay: Toxicity in Plasmodium berghei infected mouse assessed as changes in general behaviors at 50 mg/kg, po dosed once daily for 4 days on 4, 24, 48 and 72 hrs post infection; format: organism-based; set-up: dose 50 mg/kg, route oral; conditions: in vivo; method in brief: as §4
Plasmodium falciparum [14] = assay: Gametocytocidal activity against transgenic Plasmodium falciparum NF54-pfs16-GFP late stage gametocytes at 40 uM after 72 hrs by mitotracker red CM-H2XRos dye based confocal imaging assay; format: functional; conditions: NF54, 72 h; method in brief: as §2

N/C(CC(O)c1cccc2ccccc12)=N\N=C\c1cccc(Br)c1 (stereo not drawn)
IC50 (Plasmodium falciparum [1]): 94 nM | IC50 (Plasmodium falciparum [2]): 91 nM | selectivity ratio [3]: 43 | IC50 (L6): 3900 nM

N/C(CC(O)c1ccc2ccccc2c1)=N\N=C\c1ccc(C(F)(F)F)cc1 (stereo not drawn)
IC50 (Plasmodium falciparum [1]): > 10000 nM | IC50 (Plasmodium falciparum [2]): > 10000 nM

Cc1ccc(/C=N/N=C(\N)CC(O)c2ccc3ccccc3c2)cc1 (stereo not drawn)
IC50 (Plasmodium falciparum [1]): 380 nM | IC50 (Plasmodium falciparum [2]): 540 nM | selectivity ratio [3]: 190 | IC50 (L6): 103000 nM

CCC/C(=N\N=C(/N)CC(O)c1cccc2ccccc12)c1ccccc1 (stereo not drawn)
IC50 (Plasmodium falciparum [1]): 610 nM | IC50 (Plasmodium falciparum [2]): 240 nM | selectivity ratio [3]: 120 | IC50 (L6): 29000 nM

N/C(CC(O)c1cccc2ccccc12)=N\N=C\c1ccc(F)c(F)c1 (stereo not drawn)
IC50 (Plasmodium falciparum [1]): 550 nM | IC50 (Plasmodium falciparum [2]): 180 nM | selectivity ratio [3]: 95 | IC50 (L6): 17000 nM

COc1ccc(/C=N/N=C(\N)CC(O)c2ccc3ccccc3c2)cc1 (stereo not drawn)
IC50 (Plasmodium falciparum [1]): 620 nM | IC50 (Plasmodium falciparum [2]): 380 nM | selectivity ratio [3]: 182 | IC50 (L6): 69000 nM

N/C(CC(O)c1cccc2ccccc12)=N\N=C\c1ccc(F)cc1F (stereo not drawn)
IC50 (Plasmodium falciparum [1]): 190 nM | IC50 (Plasmodium falciparum [2]): 190 nM | selectivity ratio [3]: 22 | IC50 (L6): 4200 nM

COc1cc([C@@H]2c3cc4c(cc3[C@H](O)[C@H]3COC(=O)[C@H]23)OCO4)cc(OC)c1OC [PODOFILOX]
IC50 (Plasmodium falciparum [1]): 8300 nM | IC50 (Plasmodium falciparum [2]): 9200 nM | selectivity ratio [3]: 0.0016 | IC50 (L6): 9.7 nM

N/C(CC(O)c1ccc2ccccc2c1)=N\N=C\c1ccc(Cl)c(Cl)c1 (stereo not drawn)
IC50 (Plasmodium falciparum [1]): 700 nM | IC50 (Plasmodium falciparum [2]): 1900 nM | selectivity ratio [3]: 52 | IC50 (L6): 100000 nM

CCOc1cc(/C=N/N=C(\N)CC(O)c2cccc3ccccc23)ccc1O (stereo not drawn)
IC50 (Plasmodium falciparum [1]): 450 nM | IC50 (Plasmodium falciparum [2]): 250 nM | selectivity ratio [3]: 17 | IC50 (L6): 4200 nM

CCOc1cc(/C=N/N=C(\N)CC(O)c2ccc3ccccc3c2)ccc1O (stereo not drawn)
IC50 (Plasmodium falciparum [1]): 1300 nM | IC50 (Plasmodium falciparum [2]): 1100 nM | selectivity ratio [3]: 71 | IC50 (L6): 78000 nM

N/C(CC(O)c1cccc2ccccc12)=N\N=C\c1ccc(Cl)c(Cl)c1 (stereo not drawn)
IC50 (Plasmodium falciparum [1]): 190 nM | IC50 (Plasmodium falciparum [2]): 250 nM | selectivity ratio [3]: 63 | IC50 (L6): 16000 nM

COc1ccc(/C=N/N=C(\N)CC(O)c2cccc3ccccc23)cc1 (stereo not drawn)
IC50 (Plasmodium falciparum [1]): 210 nM | IC50 (Plasmodium falciparum [2]): 83 nM | selectivity ratio [3]: 76 | IC50 (L6): 6300 nM

N/C(CC(O)c1ccc2ccccc2c1)=N\N=C\c1ccco1 (stereo not drawn)
IC50 (Plasmodium falciparum [1]): > 10000 nM | IC50 (Plasmodium falciparum [2]): > 10000 nM

N/C(CC(O)c1cccc2ccccc12)=N\N=C\c1ccccc1 (stereo not drawn)
IC50 (Plasmodium falciparum [1]): 240 nM | IC50 (Plasmodium falciparum [2]): 100 nM | selectivity ratio [3]: 170 | IC50 (L6): 17000 nM

N/C(CC(O)c1cc2ccccc2c2ccccc12)=N\N=C\c1ccccc1 (stereo not drawn)
IC50 (Plasmodium falciparum [1]): 28 nM | IC50 (Plasmodium falciparum [4]): 180 nM | IC50 (Plasmodium falciparum [2]): 16 nM | selectivity ratio [3]: 383 | IC50 (L6): 6100 nM

N/C(=N\N=C\c1ccccc1)C(O)c1ccc2ccccc2c1 (stereo not drawn)
IC50 (Plasmodium falciparum [1]): > 10000 nM | IC50 (Plasmodium falciparum [2]): > 10000 nM

N/C(=N\N=C\c1ccccc1)C(O)c1cccc2ccccc12 (stereo not drawn)
IC50 (Plasmodium falciparum [1]): 3900 nM | IC50 (Plasmodium falciparum [2]): 3000 nM | selectivity ratio [3]: 100 | IC50 (L6): 300000 nM

N/C(CC(O)c1cccc2ccccc12)=N\N=C\c1cccnc1 (stereo not drawn)
IC50 (Plasmodium falciparum [1]): 1100 nM | IC50 (Plasmodium falciparum [2]): 2700 nM | selectivity ratio [3]: 8 | IC50 (L6): 22000 nM

N/C(CC(O)c1cccc2ccccc12)=N\N=C\c1ccc(C(F)(F)F)cc1 (stereo not drawn)
IC50 (Plasmodium falciparum [1]): 300 nM | IC50 (Plasmodium falciparum [2]): 110 nM | selectivity ratio [3]: 234 | IC50 (L6): 26000 nM

CCN(CC)CCCC(C)Nc1ccnc2cc(Cl)ccc12 (stereo not drawn) [CHLOROQUINE]
inhibition at 120 µM (Plasmodium falciparum [5]): 44% | IC50 (L6): 78000 nM

N/C(CC(O)c1cccc2ccccc12)=N\N=C\c1ccc(F)cc1 (stereo not drawn)
IC50 (Plasmodium falciparum [1]): 200 nM | MSD (Plasmodium berghei [6]): 6.7 days | concentration at 1 h [7]: 316 ng/mL | concentration at 24 h [8]: < 5 ng/mL | IC50 (Plasmodium falciparum [4]): 780 nM | IC50 (Plasmodium falciparum [2]): 60 nM | inhibition in vivo at 50 mg/kg (Plasmodium berghei [9]): 40% | concentration at 4 h [10]: 145 ng/mL | selectivity ratio [3]: 321 | IC50 (L6): 19000 nM

O[C@@H](c1cc(C(F)(F)F)nc2c(C(F)(F)F)cccc12)[C@H]1CCCCN1 (relative stereo) [(S,R)-MEFLOQUINE]
IC50 (Plasmodium falciparum [4]): 100 nM | IC50 (L6): 4500 nM

C/C(=N\N=C(/N)CC(O)c1cccc2ccccc12)c1ccc(F)cc1 (stereo not drawn)
IC50 (Plasmodium falciparum [1]): 740 nM | IC50 (Plasmodium falciparum [2]): 400 nM | selectivity ratio [3]: 86 | IC50 (L6): 34000 nM

C[C@H]1[C@H](OC(=O)CCC(=O)O)O[C@@H]2O[C@@]3(C)CC[C@H]4[C@H](C)CC[C@@H]1[C@@]24OO3 [ARTESUNATE]
IC50 (Plasmodium falciparum [1]): 2 nM | IC50 (Plasmodium falciparum [4]): 44 nM | IC50 (L6): 24000 nM

N/C(CC(O)c1ccc2ccccc2c1)=N\N=C\c1ccc(F)cc1F (stereo not drawn)
IC50 (Plasmodium falciparum [1]): > 10000 nM | IC50 (Plasmodium falciparum [2]): 4000 nM | selectivity ratio [3]: 23 | IC50 (L6): 93000 nM

N/C(CC(O)c1cc2ccccc2c2ccccc12)=N\N=C\c1ccc(F)cc1 (stereo not drawn)
IC50 (Plasmodium falciparum [1]): 11 nM | MSD (Plasmodium berghei [6]): 10 days | Activity (Mus musculus [11]): Non-toxic | concentration at 1 h [7]: 4690 ng/mL | concentration at 24 h [8]: 86.1 ng/mL | IC50 (Plasmodium falciparum [4]): 370 nM | Activity (Mus musculus [12]): Non-toxic | IC50 (Plasmodium falciparum [2]): 8.3 nM | Activity (Mus musculus [13]): Non-toxic | inhibition in vivo at 50 mg/kg (Plasmodium berghei [9]): 99.6% | concentration at 4 h [10]: 3100 ng/mL | selectivity ratio [3]: 1890 | IC50 (L6): 16000 nM

N/C(CC(O)c1ccc2ccccc2c1)=N\N=C\c1cccnc1 (stereo not drawn)
IC50 (Plasmodium falciparum [1]): > 10000 nM | IC50 (Plasmodium falciparum [2]): > 10000 nM

Cc1ccc(/C=N/N=C(\N)CC(O)c2cccc3ccccc23)cc1 (stereo not drawn)
IC50 (Plasmodium falciparum [1]): 62 nM | IC50 (Plasmodium falciparum [2]): 190 nM | selectivity ratio [3]: 36 | IC50 (L6): 6800 nM

N/C(CC(O)c1cccc2ccccc12)=N\N=C\c1ccco1 (stereo not drawn)
IC50 (Plasmodium falciparum [1]): 380 nM | IC50 (Plasmodium falciparum [2]): 510 nM | selectivity ratio [3]: 284 | IC50 (L6): 145000 nM

N/C(CC(O)c1ccc2ccccc2c1)=N\N=C\c1ccc(F)cc1 (stereo not drawn)
IC50 (Plasmodium falciparum [1]): 2500 nM | inhibition at 40 µM (Plasmodium falciparum [14]): 25% | IC50 (Plasmodium falciparum [2]): 2000 nM | selectivity ratio [3]: > 149 | IC50 (L6): > 298000 nM
